Compound activity (PubChem)
RAD52 inh = blocks human RAD52 DNA annealing; P43351; actives 0.46% (n = 360,000); recombinant RAD52 DNA annealing, FRET fluorescence; inhibition, % at 18.7 µM;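 active = every replicate showing at least 50% inhibition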
RAD54 branch = inhibitors of human RAD54 branch migration. Q92698. RAD54 Holliday junction branch migration, FAM/BHQ fluorescence. inhibition, % at 10.4 µM. actives 0.14% (n = 360,000);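 active = mean normalized replicate activity at least 40 and at least half of replicates scoring 40 or more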;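 note: 0% = median of neutral control wells and 100% = median of positive control wells; inhibitors cause a drop in the FAM fluorescence signal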
Target sequence (Q92698 whole entry, looked up): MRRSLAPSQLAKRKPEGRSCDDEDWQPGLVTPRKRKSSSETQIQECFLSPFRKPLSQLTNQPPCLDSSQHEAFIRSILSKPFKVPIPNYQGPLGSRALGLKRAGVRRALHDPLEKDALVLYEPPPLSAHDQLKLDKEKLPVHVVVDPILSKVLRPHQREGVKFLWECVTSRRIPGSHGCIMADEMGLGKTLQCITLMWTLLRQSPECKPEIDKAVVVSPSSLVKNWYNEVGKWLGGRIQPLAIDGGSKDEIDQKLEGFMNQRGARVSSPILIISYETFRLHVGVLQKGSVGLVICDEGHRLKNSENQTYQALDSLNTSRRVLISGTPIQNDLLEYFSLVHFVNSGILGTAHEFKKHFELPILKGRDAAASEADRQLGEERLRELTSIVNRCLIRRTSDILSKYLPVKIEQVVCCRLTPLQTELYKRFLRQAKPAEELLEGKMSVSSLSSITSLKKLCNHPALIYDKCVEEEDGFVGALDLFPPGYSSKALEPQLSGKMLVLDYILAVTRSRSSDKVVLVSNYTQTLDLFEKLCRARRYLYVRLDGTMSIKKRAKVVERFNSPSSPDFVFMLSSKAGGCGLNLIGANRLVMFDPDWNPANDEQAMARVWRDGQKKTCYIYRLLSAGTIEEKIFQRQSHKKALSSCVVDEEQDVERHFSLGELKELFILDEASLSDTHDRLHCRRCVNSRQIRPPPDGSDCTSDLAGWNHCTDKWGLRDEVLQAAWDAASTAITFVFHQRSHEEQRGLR
Ecoli rRNA inh = inhibitors of bacterial rRNA selective over humanized ribosomes; actives 1.6% (n = 350,000); AID 720706; GFP signal change (wild-type ribosome), % (concentration not given with the values); E. coli WT GFP vs humanized-ribosome RFP mutants, fluorescence, 24 h; active compounds read low; DMSO median 0, no signal -100;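 active = significant combined selectivity score with lowered wild-type GFP, culture density cut under 30%, mutant RFP and density less affected; inactive = any of these conditions unmet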
PglD DTNB = inhibitors of Campylobacter jejuni PglD acetyltransferase; purified PglD enzyme, DTNB colorimetric CoA detection; inhibition, % at 12.5 µM; actives 0.098% (n = 360,000); AID 602405; in the data active = inhibition above about 16%, passing the limit was not always enough
Cneo AK release = causes C. neoformans cell lysis; adenylate kinase release luminescence, 4 h; normalised: neutral wells 0, clomiphene wells 100; lysis activity, % at 15 µM; actives 0.2% (n = 360,000);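 active = mean lysis activity across replicates of at least 80%, whatever share of replicates individually reach that level; inactive = mean lysis activity below 80%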
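Material: C. neoformans cells | Amount: Yeast cell density of 5 × 10^6 cells/mL | Medium: Fresh YPD growth medium | Dosing: Single dose | Times: Static 4 h at 37 °C with compound, 1 h detection | Detection: AK luminescence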
* hit, by the source's call; . = no result shown. This is a sample that favours compounds with a hit; in the whole collection about 1.9% have one here.

SMILES | RAD52 inh | RAD54 branch | Ecoli rRNA inh | PglD DTNB | Cneo AK release
C[C@H]1CC=CC[C@H](c2ccc3c(c2)OCO3)NC(=O)[C@@H](Cc2ccccc2)N(C)C(=O)c2ccccc2O1 (mixture of isomers) | . | . | -8 | . | .
COc1ccc(-c2cc(-c3cc(F)ccc3O)[nH]n2)cc1OC | -2 | -2 | -33* | 1 | -7
O=C(Nc1ccc(F)cc1)N1C[C@@H]2[C@H](c3ccccc31)[C@@H](CO)N2C(=O)c1ccccc1 | -1 | -4 | 1 | 6 | -4
Cc1ccc(Nc2nc(=O)c3cccnc3s2)c(Br)c1 | -2 | -15 | -22* | 10 | 2
COc1cc(C(=O)N/N=C(\Cc2ncc[nH]2)c2ccccc2)cc(OC)c1OC | -35 | . | -32* | . | .
c1ccc(-c2nc3cccnc3nc2-c2ccccc2)cc1 | 0 | . | -24* | . | .
COc1ccc(S(=O)(=O)Nc2ccc3c(c2)C(=O)N([C@H](C)CO)C[C@H](C)[C@H](CN(C)C)OCCCC[C@@H](C)O3)cc1 | 4 | 1 | 2 | 1 | 5
CN1CCC/C1=C1/C(=O)N(c2ccccc2)N=C1NC(=O)Nc1cccc(Cl)c1 | 2 | . | -31* | . | .
O=C(CNC(=O)C(c1ccccc1)c1ccccc1)N/N=C/c1ccc(O)c([N+](=O)[O-])c1 | -11 | 1 | -20* | 2 | -1
CC1CC(=O)N(c2ccc(NCCc3ccc(O)cc3)c([N+](=O)[O-])c2)C1=O (configuration not stated) | -6 | -3 | -22* | -3 | -3
CC1Cc2ccccc2N1S(=O)(=O)c1cnc(Cl)c(Br)c1 (configuration not stated) | -3 | -2 | -27* | -2 | 2
CC(=C/c1ccccc1)/C=N/N1CCN(Cc2ccc(C)cc2)CC1 | -9 | -8 | -25* | 0 | 3
COc1ccc(NC(=O)N2CCCCN3[C@@H](CO)[C@@H](c4ccc(-c5ccccc5C)cc4)[C@@H]3C2)cc1 | 22 | -4 | -58 | 11 | 1
OC[C@H]1[C@@H](c2ccc(C#Cc3ccccc3)cc2)[C@@H]2CN(CC3CCOCC3)CCCCN12 | 8 | 4 | -31 | 4 | -1
CCCNC(=O)N1CC2(CCN(C(=O)c3ccncc3)CC2)c2c([nH]c3cc(OC)ccc23)[C@H]1CO | -2 | . | -1 | . | .
Cc1noc(C)c1S(=O)(=O)Nc1ccc2c(c1)C(=O)N([C@@H](C)CO)C[C@@H](C)[C@H](CN(C)Cc1ccc3c(c1)OCO3)OCCCC[C@H](C)O2 | 3 | 6 | 0 | 1 | 101*
COC(=O)c1c(CC[C@@H](CO)NC(=O)N[C@H](Cc2ccccc2)Cn2cc(-c3ccccn3)nn2)oc(C(C)=O)c1C(=O)OC | -8 | -4 | . | 3 | -2
COc1ccc(Cl)cc1NC(=O)CNc1ccccc1CN(C)C1CCCCC1 | -9 | . | -34* | . | .
Cn1nc(-c2ccc(Cl)cc2)nc2c(=O)n(C)c(=O)nc1-2 | . | 58* | . | -5 | -15
CCOC(=O)N1CCN(C(=O)c2ccc3c(c2)N(Cc2cc(C)ccc2C)C(=O)c2ccccc2S3=O)CC1 (configuration not stated) | -4 | -6 | -20* | 1 | 1
COc1cccc2sc(N(CCCN(C)C)C(=O)c3ccc(S(=O)(=O)N4CCCc5ccccc54)cc3)nc12 | 45 | 12 | -59 | -5 | 6
CN(C[C@H]1[C@H](c2ccccc2)[C@@H](CO)N1CC1CC1)C(=O)c1cccc(F)c1 | . | -3 | -2 | 3 | 6
N#Cc1cccc(-c2ccc(C3[C@H]4CNC[C@@H]3N4Cc3cc(F)ccc3F)cc2)c1 (some centres not stated) | 36 | . | -3 | . | .
C[C@@H]1CN([C@H](C)CO)C(=O)c2cc(C#Cc3cccc(F)c3)cnc2O[C@@H]1CN(C)C(=O)C1CCOCC1 | . | . | 5 | . | .
CN1[C@@H]2c3ccc(-c4ccccc4)c(=O)n3C[C@H]1[C@H](CO)[C@H]2C(=O)NCC1CCCCC1 | 12 | 5 | -3 | -1 | -1
SMILES | RAD52 inh | RAD54 branch | Ecoli rRNA inh | PglD DTNB | Cneo AK release
O=C(N/N=C/C=C/c1cccc([N+](=O)[O-])c1)C(O)c1ccccc1 (configuration not stated) | -9 | . | -2 | . | .
Cc1ccc(S(=O)(=O)N2CCOC2CNC(=O)C(=O)NCCc2c[nH]c3ccccc23)cc1 (configuration not stated) | 10 | . | -22 | . | .
CC(C)NC(=O)N(C)C[C@H]1OCCCC[C@@H](C)Oc2ccc(NC(=O)c3ccccc3)cc2C(=O)N([C@H](C)CO)C[C@H]1C | -5 | 8 | -3 | -1 | -1
CCOC(=O)c1[nH]c(C)c(C(=O)OC)c1C | -2 | . | -2 | . | .
C[C@@H]1CN([C@@H](C)CO)C(=O)c2cc(NC(=O)Cc3ccccc3)ccc2O[C@H]1CN(C)C(=O)Nc1ccc(F)cc1 | -3 | -15 | 1 | -2 | 53
COc1cccc(NC(=O)N[C@@H]2CC[C@@H](CC(=O)NCc3ccccn3)O[C@H]2CO)c1 | -7 | -11 | 2 | 0 | 4
Cc1ccc(C(=O)Nc2cccc(C(O)c3ccccc3)c2)cc1 (configuration not stated) | -18 | . | -33* | . | .
CCOC(=O)c1c(C)n(-c2ccc(F)cc2)c2ccc(O)cc12 | -6 | -6 | -3 | 7 | 7
CCOc1ccc(-c2nc(-c3cccs3)c(CC(=O)O)s2)cc1OC | -11 | -15 | -19* | . | -1
CC1CC(CC(=O)Nc2nc(-c3ccccc3)cs2)C(=O)O1 (configuration not stated) | -13 | -4 | -24* | -1 | 0
O=C(Nc1cccc(F)c1)N[C@H]1CC[C@@H](CCNS(=O)(=O)c2cccc(Cl)c2)O[C@@H]1CO | -9 | 2 | -2 | -1 | 106*
CO[C@@H]1CN(C)C(=O)c2cc(NC(=O)c3cccc(F)c3)ccc2OC[C@@H](C)NC[C@H]1C | 23 | -2 | 6 | -2 | -2
CSc1cccc(NC(=S)N2CCC(c3ccccc3)C2)c1 (configuration not stated) | -9 | -3 | -25* | 6 | 10
CCOC(=O)c1cccc(S(=O)(=O)N(CCO)Cc2cc3cc(OC)c(OC)cc3[nH]c2=O)c1 | . | 6 | . | -3 | 0
O=[N+]([O-])c1cc(Br)cc(C=Nc2ccc3c(c2)OCO3)c1O | -16 | -14 | -30* | -4 | -5
COc1ccc2nc(C)cc(N/N=C/c3ccccc3)c2c1 | . | 30 | . | 0 | 0
Cc1nc2ccccc2c(=O)n1/N=C/c1cccs1 | -7 | . | -19* | . | .
O=c1cc(-c2cccnc2)oc2c1ccc1ccccc12 | 9 | 60* | -4 | -5 | -3
Cc1cc(N2CCOCC2)nc2ccc(NC(=S)N3CCCCC3C)cc12 (configuration not stated) | -15 | 4 | -10 | 2 | -3
CC(C)NC(=O)N(C)C[C@@H]1OCCCC[C@@H](C)Oc2ccc(NC(=O)c3ccccc3)cc2C(=O)N([C@H](C)CO)C[C@H]1C | -12 | -5 | -1 | 3 | 103*
C[C@@H]1CCCCO[C@H](CN(C)Cc2ccc(C(=O)Nc3ccccc3N)cc2)[C@@H](C)CN([C@H](C)CO)C(=O)c2cc(NS(=O)(=O)c3ccccc3)ccc2O1 | -13 | . | 1 | . | .
C[C@@H]1CN([C@@H](C)CO)C(=O)c2cc(-c3ccccc3)cnc2O[C@@H]1CN(C)C(=O)Cc1ccccn1 | 7 | -2 | 0 | 1 | -1
